Screening data as filed in PubChem.
The sample as a whole holds a higher share of hits than the screen did.
ABCB6 inh MLPCN = ABCB6 transporter inhibitors, primary screen, K562-ABCB6 cells, flow cytometry, MLPCN library | ATP-binding cassette sub-family B member 6 (Homo sapiens), Q9NP58 | AID 602162, 2011 | 360,000 tested, 0.19% active | K562-ABCB6 porphyrin accumulation, 1 h; stronger effect = lower value | fluorescence ratio to DMSO, % at 10 µM;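 active = fluorescence ratio to DMSO below 75%, the collection mean minus 3 SD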;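 also: signal is porphyrin accumulated inside mitochondria; 100% equals median channel fluorescence of DMSO control wells; lower ratio means ABCB6 inhibition with less porphyrin fluorescence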
ABCB1 inh = ABCB1 efflux pump inhibitors, primary screen, cell-based, multiplex, flow cytometry, ABCG2 counter-screen; CCRF-Adr cells, JC-1 efflux; inhibition, % at 6.6 µM; ATP-dependent translocase ABCB1 (Homo sapiens), P08183; 190,000 tested, 0.067% active; in the data active = inhibition above about 40%;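 also: 0% = vehicle and 100% = reference inhibitor; higher value means more JC-1 retained so stronger ABCB1 efflux block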
FLuc stim CS = FLuc activators, initial screening, artefact control for FLuc-dependent activation tests, biochemical, ATPlite luminescence; ATPlite luciferase biochemical, 10 min; 0 = ATP-free wells, 1 = DMSO control; activation factor at 10 µM; 200,000 tested, under 10 active;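 active = luciferase activation factor, scaled between plate controls, of at least 2 with compound at 10 µM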
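assay system = Luciferase/luciferin detection reagent, cell-free biochemical luciferase assay | also added = ATP substrate | times = 10 min post-reagent at room temperature | measured by = luminescence from luciferase reaction | measure = luciferase activation, seen as luminescence increase over controls | benchmarks = low control with PBS replacing ATP, high control enzyme plus ATP without compound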
ABCG2 inh = ABCG2 efflux pump inhibitors, primary screen, multiplex with ABCB1, IgMXP3 cells, flow cytometry. Broad substrate specificity ATP-binding cassette transporter ABCG2 (Homo sapiens), Q9UNQ0. JC-1 efflux. inhibition, % at 6.6 µM. 190,000 tested, 0.1% active. AID 1325, 2008;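 active = inhibition above 80%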;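 also: 0% = DMSO and 100% = nicardipine control wells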
Target sequence (Q9UNQ0 whole entry, looked up): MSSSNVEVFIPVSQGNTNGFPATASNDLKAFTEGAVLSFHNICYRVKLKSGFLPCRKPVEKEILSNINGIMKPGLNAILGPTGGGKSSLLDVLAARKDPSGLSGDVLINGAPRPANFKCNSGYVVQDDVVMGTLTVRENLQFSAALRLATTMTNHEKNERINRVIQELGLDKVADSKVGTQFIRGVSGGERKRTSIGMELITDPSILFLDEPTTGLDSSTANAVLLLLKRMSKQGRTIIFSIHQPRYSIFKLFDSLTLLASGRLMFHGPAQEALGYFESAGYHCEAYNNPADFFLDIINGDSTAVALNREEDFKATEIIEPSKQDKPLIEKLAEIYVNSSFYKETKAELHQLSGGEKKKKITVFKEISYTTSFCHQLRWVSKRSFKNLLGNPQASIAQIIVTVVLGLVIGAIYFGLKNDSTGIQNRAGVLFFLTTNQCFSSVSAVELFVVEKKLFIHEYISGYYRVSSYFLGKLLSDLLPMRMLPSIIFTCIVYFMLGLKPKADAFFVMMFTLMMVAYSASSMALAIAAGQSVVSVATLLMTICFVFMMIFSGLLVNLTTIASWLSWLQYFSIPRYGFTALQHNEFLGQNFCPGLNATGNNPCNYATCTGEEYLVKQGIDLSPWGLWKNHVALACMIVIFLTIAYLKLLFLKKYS
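Test system: IgMXP3 (ABCG2) plus far-red-tagged CCRF-Adr (ABCB1) cells. Reagent: JC-1 dye as substrate. Timing: 10 min exposure at 25 °C with rotation, no wash. Measured by: flow cytometric JC-1 green MFI at 530 nm. Read-out: percent efflux inhibition, scaled nicardipine 100% to DMSO 0%. Control set: nicardipine and DMSO wells.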
Diaph act CS = compounds boosting diaphorase resazurin reduction – biochemical, uHTS, resorufin fluorescence, counter-screen for diaphorase-coupled primary assays, primary screen; activation factor at 20 µM; Diaphorase/resazurin coupled assay, 16 min; stronger effect = higher value; 1 = vehicle wells, 0 = NADH-free wells; 190,000 tested, 0.005% active;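 active = diaphorase activity raised at least twofold by the compound at 20 µM; inactive = activation factor below 2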
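System – purified diaphorase enzyme from Clostridium kluyveri · Input – enzyme 0.07 U/mL final · Also added – final NADH 0.114 mM, resazurin 0.1 mM · Measured by – fluorescence of resorufin, 544 nm excitation, 590 nm emission · Timing – 16 min enzyme reaction, ambient temperature · Measure – resorufin increase flagging diaphorase activators or reducers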
FLuc inh counter = firefly luciferase enzyme inhibitors, primary screen, artefact control for luciferase-based inhibitor screens, biochemical, luminescence, ATPLite; inhibition, % at 10 µM; 10 min; Luciferin 4-monooxygenase (Photinus pyralis), P08659; 200,000 tested, 1.5% active;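 active = inhibition above about 50% when tested at 10 µM, limit read from the data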
* = called active by the depositor.

How did C[C@H](CO)N1C[C@H](C)[C@@H](CN(C)C(=O)c2ccccn2)Oc2cc(Br)ccc2S1(=O)=O do in these assays?
ABCB6 inh MLPCN: 98

What do the screens show for `CCOc1cccc2cc(-c3cn4cc(C)ccc4n3)c(=O)oc12`?
ABCB6 inh MLPCN: 96; ABCB1 inh: 0; FLuc stim CS: 0.3; ABCG2 inh: 2; Diaph act CS: 1; FLuc inh counter: 68*

Results for CCc1ccc(CN(C)C(=O)c2cc(COc3cc(C)c(Cl)c(C)c3)on2)nc1 ?
ABCB6 inh MLPCN: 99

Results for O=C1C2C3C=CC(CC3)C2C(=O)N1/N=C/c1ccc(O)c(O)c1 (centres undefined) ?
ABCB6 inh MLPCN: 98; ABCB1 inh: 0; FLuc stim CS: 0.6; ABCG2 inh: -3; Diaph act CS: 0.7; FLuc inh counter: 42

How did O=C1/C(=C/c2cccs2)Sc2ccccc21 do in these assays?
ABCB6 inh MLPCN: 110; ABCB1 inh: 0; FLuc stim CS: 0.3; ABCG2 inh: -2; Diaph act CS: 0.9; FLuc inh counter: 68*

What do the screens show for `CCOc1cc(/C=N/N=C(N)N)ccc1OCc1ccc(Cl)cc1`?
ABCB6 inh MLPCN: 98; ABCB1 inh: 1; FLuc stim CS: 1; ABCG2 inh: 31; Diaph act CS: 2*; FLuc inh counter: -3

Results for Clc1cccc(-c2nc(-c3ccccn3)no2)c1 ?
ABCB6 inh MLPCN: 96; ABCB1 inh: 1; FLuc stim CS: 0.1; ABCG2 inh: 5; Diaph act CS: 0.9; FLuc inh counter: 93*

What do the screens show for `c1ccn(-c2ccc(-c3ccn[nH]3)cc2)c1`?
ABCB6 inh MLPCN: 90; ABCB1 inh: 1; FLuc stim CS: 0.5; ABCG2 inh: 12; Diaph act CS: 0.9; FLuc inh counter: 52*

What do the screens show for `CSc1ccc(/C=C/C(=O)c2ccc(O)cc2)cc1`?
ABCB6 inh MLPCN: 91; ABCB1 inh: 0; FLuc stim CS: 0.3; ABCG2 inh: 39; Diaph act CS: 0.9; FLuc inh counter: 70*

How did C/C(=N\NC(=O)c1nnn(-c2nonc2N)c1CSc1ccc(Cl)cc1)c1ccco1 do in these assays?
ABCB6 inh MLPCN: 96

What do the screens show for `CC(C)c1ccc(-n2nc3ccc(N)cc3n2)cc1`?
ABCB6 inh MLPCN: 100; ABCB1 inh: 0; FLuc stim CS: 0.1; ABCG2 inh: 0; Diaph act CS: 0.6; FLuc inh counter: 87*

Results for COc1ccc(Br)cc1CN(C)C(=O)c1cnc(C)cn1 ?
ABCB6 inh MLPCN: 100

What do the screens show for `Brc1cccc(OCCSc2ncccn2)c1`?
ABCB6 inh MLPCN: 93; ABCB1 inh: 1; FLuc stim CS: 1; ABCG2 inh: 6; Diaph act CS: 0.9; FLuc inh counter: 0

Results for COc1ccc2c(c1OC)C(=O)N(c1cccc(C)c1)C2 ?
ABCB6 inh MLPCN: 93; ABCB1 inh: 4; FLuc stim CS: 0.2; ABCG2 inh: 61; Diaph act CS: 0.9; FLuc inh counter: 84*

How did COc1ccc(C(CNc2nc(-c3cccnc3)nc3ccccc23)N(C)C)cc1 (centres undefined) do in these assays?
ABCB6 inh MLPCN: 100

Results for Cc1ccc(C2C(C#N)=C(N)Oc3cc(N)ccc32)cc1 (centres undefined) ?
ABCB6 inh MLPCN: 99

How did Cc1ccccc1OCC(=O)Nc1ccc(N2CCN(C(=O)c3ccco3)CC2)cc1 do in these assays?
ABCB6 inh MLPCN: 94

How did Cc1cc(C)nc(Nc2n[nH]c(-c3cccc4ccccc34)n2)n1 do in these assays?
ABCB6 inh MLPCN: 96; ABCB1 inh: 1; FLuc stim CS: 1; ABCG2 inh: 19; Diaph act CS: 0.9; FLuc inh counter: -3

Results for N/C(=N\OC(=O)C1CCCCC1)c1ccccn1 ?
ABCB6 inh MLPCN: 102; ABCB1 inh: 0; FLuc stim CS: 0.3; ABCG2 inh: 8; Diaph act CS: 0.8; FLuc inh counter: 72*

Results for Cc1cc(=O)oc2cc(OC(=O)C3CCN(C(=O)c4ccc(F)cc4)CC3)ccc12 ?
ABCB6 inh MLPCN: 92

How did CCc1ccc2nc(N)sc2c1 do in these assays?
ABCB6 inh MLPCN: 94; ABCB1 inh: 3; FLuc stim CS: 0.4; ABCG2 inh: 12; Diaph act CS: 0.9; FLuc inh counter: 56*

How did CCCN(CC(=O)Nc1ccccc1C)C(=O)c1ccc(COc2ccccc2)cc1 do in these assays?
ABCB6 inh MLPCN: 96

What do the screens show for `O=C(N/N=C/c1ccc2c(c1)OCO2)c1cccc2ccccc12`?
ABCB6 inh MLPCN: 97

What do the screens show for `COc1ccc(C(=O)COC(=O)c2cccnc2Cl)c(OC)c1`?
ABCB6 inh MLPCN: 104; ABCB1 inh: 1; FLuc stim CS: 0.7; ABCG2 inh: 11; Diaph act CS: 0.9; FLuc inh counter: 31

How did CC(Nc1cccnc1)=C(C#N)C#N do in these assays?
ABCB6 inh MLPCN: 102; ABCB1 inh: 0; FLuc stim CS: 1; ABCG2 inh: 1; Diaph act CS: 1; FLuc inh counter: 0

How did COc1ccc(C(=O)NCCNc2ccccc2[N+](=O)[O-])cc1 do in these assays?
ABCB6 inh MLPCN: 98; ABCB1 inh: 1; FLuc stim CS: 0.4; ABCG2 inh: 16; Diaph act CS: 1; FLuc inh counter: 62*

What do the screens show for `CSc1nc(O)c(/C=C2\C=Nc3ccccc32)[nH]1`?
ABCB6 inh MLPCN: 98; ABCB1 inh: -1; FLuc stim CS: 0.4; ABCG2 inh: -5; Diaph act CS: 0.8; FLuc inh counter: 60*

Results for O=C(Nc1ccccn1)c1onc2c1CCCC2 ?
ABCB6 inh MLPCN: 97; ABCB1 inh: 1; FLuc stim CS: 0.1; ABCG2 inh: 9; Diaph act CS: 0.9; FLuc inh counter: 87*

What do the screens show for `O=C(Nc1ccc2cn[nH]c2c1)c1c(Cl)cccc1Cl`?
ABCB6 inh MLPCN: 101; ABCB1 inh: 0; FLuc stim CS: 1; ABCG2 inh: 10; Diaph act CS: 0.6; FLuc inh counter: -3

How did Cc1ccc(C(=O)/C=C/Nc2ccccc2C(N)=O)o1 do in these assays?
ABCB6 inh MLPCN: 102; ABCB1 inh: 0; FLuc stim CS: 0.4; ABCG2 inh: 4; Diaph act CS: 0.9; FLuc inh counter: 63*
